MsrA act = bovine MsrA enzyme activators, primary screen, biochemical, absorbance, HTS. purified bovine MsrA, absorbance read-out. AID 602163, 2012. 0.3% of 360,000 active. activation, % at 10.6 µM. Methionine sulfoxide reductase A (Bos taurus); in the data active = activation above about 7.5%
ARFGAP1 inhibitor = inhibitors of rat ARFGAP1 GAP activity, primary screen, biochemical, fluorescence polarization, GDP tracer; Arfgap1-stimulated ARF1 GTP hydrolysis, GDP FP detection; inhibition, % at 16.5 µM; 0.26% of 360,000 active;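 active = inhibition above a per-plate limit, mean inhibition of low control wells plus 3 SD, cut at about 25% in these data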
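Replicates: Single well per compound | Assay system: Truncated rat Arfgap1 GAP domain | Control set: No-Arfgap1 wells (100%) versus DMSO full-reaction wells (0%) | Times: Enzyme reaction 120 min at 25 °C after 20 min preincubation | Reagent: Human ARF1(Δ1-17)-GTP substrate | Measured by: Tracer-displacement fluorescence polarization with EDTA stop, 620/688 nm | Measure: Percent inhibition of Arfgap1-stimulated GTP hydrolysis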
HGIII-sPLA2 inh = human group III sPLA2 inhibitors, primary screen, biochemical, QFRET, BODIPY PC-A2 liposome substrate; Group 3 secretory phospholipase A2 (Homo sapiens), Q9NZ20; QFRET BODIPY PC-A2 liposome hydrolysis, fluorescence; inhibition, % at 12.2 µM; 0.56% of 370,000 active; AID 743126, 2013;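 active = inhibition above mean plus 3 SD of compounds lying within the high and low control bounds, cut at about 19% in these data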
Target sequence (Q9NZ20 whole entry, looked up): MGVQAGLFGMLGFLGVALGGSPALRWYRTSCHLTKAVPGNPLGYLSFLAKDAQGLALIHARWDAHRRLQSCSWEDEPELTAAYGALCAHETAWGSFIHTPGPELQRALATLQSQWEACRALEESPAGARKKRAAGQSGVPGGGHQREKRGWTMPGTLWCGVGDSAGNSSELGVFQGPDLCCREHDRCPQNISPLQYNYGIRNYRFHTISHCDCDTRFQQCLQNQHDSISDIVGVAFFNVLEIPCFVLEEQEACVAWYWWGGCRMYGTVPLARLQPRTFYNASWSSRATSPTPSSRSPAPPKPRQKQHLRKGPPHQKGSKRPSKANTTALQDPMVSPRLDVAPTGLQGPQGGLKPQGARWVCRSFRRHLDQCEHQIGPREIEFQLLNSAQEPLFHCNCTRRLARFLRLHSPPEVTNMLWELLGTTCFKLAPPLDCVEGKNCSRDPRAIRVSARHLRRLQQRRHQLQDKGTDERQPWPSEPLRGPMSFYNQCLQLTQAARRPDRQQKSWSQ
ASAP1 inh = inhibitors of human ASAP1 ArfGAP activity, primary screen, biochemical, fluorescence polarization. 0.19% of 360,000 active. inhibition, % at 16.5 µM. ASAP1-stimulated ARF1 GTP hydrolysis, GDP FP detection; in the data active = inhibition above about 25%
NR1D1 modulator = modulators of Rev-erb alpha DNA binding, primary screen, biochemical, FITC-DNA, fluorescence polarization, uHTS; Rev-erbα–FITC-DNA binding, 90 min; 0.79% of 370,000 active; activity, % at 10 µM; Nuclear receptor subfamily 1 group D member 1 (Homo sapiens), P20393;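 active = activity above about 14%, limit read from the data; passing the limit was not always enough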
MsrA inh = bovine MsrA enzyme inhibitors, primary screen, biochemical, absorbance, HTS. purified bovine MsrA, absorbance read-out. 0.75% of 360,000 active. inhibition, % at 15.5 µM. AID 651718, 2012; in the data active = inhibition above about 4.5%
hGIII sPLA2 conf = human group III sPLA2 inhibitors, confirmation, biochemical, QFRET, triplicate; AID 743280, 2014; inhibition, % at 12.2 µM; 34% of 2,000 active; recombinant hGIII-sPLA2, BODIPY PC-A2 QFRET fluorescence; shares compounds with HGIII-sPLA2 inh;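 active = mean inhibition across triplicates above the hit cutoff set in the earlier primary screen, cut at about 19% in these data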
535nm interf = 535nm fluorescence optical interference, confirmation, artefact control for HGIII-sPLA2 inhibitor project, biochemical, QFRET; shares compounds with HGIII-sPLA2 inh; BODIPY FL product fluorescence interference; inhibition, % at 12.2 µM; 8.5% of 2,000 active; AID 743282, 2014;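 active = average inhibition above the solvent-only control mean plus 3 SD, cut at about 6% in these data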
Hits are given with their value; . = inactive; / = no result given. Most compounds without a hit are left out; they make up all but 2.7% or so of the library.

SMILES	MsrA act	ARFGAP1 inhibitor	HGIII-sPLA2 inh	ASAP1 inh	NR1D1 modulator	MsrA inh	hGIII sPLA2 conf	535nm interf
O=C1N=C(N2CCCCC2)S/C1=C\c1ccncc1	.	.	.	.	.	.	/	/
Cc1cccc2sc(NNC(=O)C3COc4ccccc4O3)nc12 (stereo not drawn)	.	.	.	.	.	.	/	/
Cc1cc(C)c2sc(N(CCCN(C)C)C(=O)c3ccc(S(=O)(=O)N4CCc5ccccc5C4)cc3)nc2c1	.	/	/	/	/	/	/	/
Cc1ccc(C(=O)NCc2ccco2)cc1[N+](=O)[O-]	.	.	.	.	.	.	/	/
COC(=O)c1sc(=S)n(-c2ccccc2OC)c1N	.	.	.	.	.	.	/	/
COC(=O)c1cc(-c2cccc(OC(F)(F)F)c2)c(=O)n2c1CCC2	/	/	.	/	.	/	/	/
CC(C)NC(=O)c1ccccc1NC(=O)/C=C/c1cccc([N+](=O)[O-])c1	.	.	23.1	.	.	.	.	.
COc1ccc(CN2CCc3c([nH]c4ccccc34)C2)cc1Br	.	.	27.2	.	.	.	.	.
O=C(Nc1c(-c2ccccc2)nc2ncccn12)C1CC1	/	/	.	/	.	/	/	/
COC(=O)C1CN(C2CCCC2)CCS(=O)(=O)N1Cc1cn(Cc2ccc(Cl)cc2)nn1 (stereo not drawn)	/	/	.	/	.	/	/	/
CC(C)N1Cc2nnn(Cc3ccccc3)c2-c2cc(N3CCCC3)ccc2S1(=O)=O	/	/	.	/	.	/	/	/
CC(=O)N1CCN(c2ccc(NCc3ccc(-c4ccc(Br)cc4)o3)cc2)CC1	.	.	20	.	.	.	20	.
CCOC(=O)c1cc(N)cc([N+](=O)[O-])c1	.	.	23.4	.	.	.	.	.
Nc1nc2ccc(Cl)cc2cc1C(=O)NC1CC1	.	.	.	.	.	.	/	/
COc1cccc(C(=O)NCCCNC(=O)c2ccco2)c1	.	.	21.5	.	.	.	.	.
CCC1(c2ccccc2)NC(=S)N(c2cccc(C)c2C)N1 (stereo not drawn)	.	.	20	.	.	.	22	.
Cc1cc(S(=O)(=O)N(Cc2ccccc2Cl)c2ccc3c(c2)CCC3)ccc1-n1cnnn1	.	.	19.7	.	.	.	.	.
CC(C)c1cn(CC[C@@H]2CC[C@@H](NC(=O)C3CCCCC3)[C@@H](CO)O2)nn1	/	.	.	.	.	.	/	/
Cc1cccc(-n2c3nc(=O)[nH]c(=O)c-3cc3cc([N+](=O)[O-])ccc32)c1	.	.	25	.	.	.	20	6.6
COC(=O)[C@]12C[C@H](CC(=O)NCC3CCCCC3)C(=O)N(Cc3ccc(Cl)cc3Cl)C1=C[C@H](C(C)C)O[C@@H]2C1CC1	/	/	.	/	.	/	/	/
COc1ccc(C(C)=O)cc1CSc1nc2ccccc2c(=O)n1-c1ccccc1C	.	.	.	.	.	.	/	/
CN=C1S/C(=C/c2cc(C)n(Cc3ccccc3)c2C)C(=O)N1C	/	/	.	/	.	/	/	/
O=C(Cn1c(=O)oc2ccccc21)Nc1nc(-c2ccccc2)cs1	.	.	.	.	.	.	/	/
CC(C)C[C@H]1COc2cc(N3CCOCC3)ccc2S(=O)(=O)N1	/	.	.	.	.	.	/	/
COc1ccccc1/C=C/C=N/n1c(-c2cc(-c3ccccc3)n[nH]2)n[nH]c1=S	.	.	20.6	.	.	.	.	9.5
CC(=O)N1CCN(c2ccc(NCc3ccc(Br)o3)cc2)CC1	.	.	.	.	.	.	/	/
COc1ccc2nc(NC(=O)CCN3C(=S)NC(C)(C)CC3C)sc2c1 (stereo not drawn)	.	.	25.6	.	.	.	23.7	.

Screening results from PubChem.
